Assay results from different studies.
Compare with care: the assays were run in different laboratories.
Target: Serine/threonine-protein kinase PAK 4 (PAK4, Homo sapiens, UniProt O96013)

Compound | assay | setting | measurement | value
COc1cc(Nc2ncc(F)c(Nc3ccc4c(n3)NC(=O)C(C)(C)O4)n2)cc(OC)c1OC | binding, competition with immobilised ligand | 10 µM | inhibition | 97%
O=c1[nH]c2ccccc2n1C1CCN(Cc2ccc(-c3[nH]c4cc5ncnc5cc4nc3-c3ccccc3)cc2)CC1 | cell-free assay | 0.5 µM | remaining signal | 102%
Nc1ncc(-c2nc(N3CCOCC3)nc(N3CCOCC3)n2)c(C(F)F)n1 | binding, competition with immobilised ligand | 10 µM | remaining binding | 58%
C#Cc1n[nH]c2c(-c3cn([C@@H](C)c4ccccc4)c(=O)[nH]c3=O)cc(F)cc12 | enzyme activity, inhibitor | 0.1 µM | inhibition | 0.6%
COc1ncccc1-c1cnn2ccc(N3CCN(C(=O)OC(C)C)CC3)nc12 | binding, competition with immobilised ligand | 1 µM | remaining binding | 62%
Cc1nn(C)cc1-c1nc2c(N3CCN(Cc4ccc(Cl)cc4)CC3)c(Cl)cnc2[nH]1 | binding, competition with immobilised ligand | 1 µM | remaining binding | 100%
Cn1cc(-c2cccc(N3CCc4c(sc5c4CC(C)(C)C5)C3=O)c2CO)cc(Nc2ccncn2)c1=O | enzyme activity, inhibitor | 1 µM | inhibition | -6%
Cn1cncc1[C@@](O)(COc1ccc(C#N)cc1-c1ccc(OC(F)(F)F)cc1)c1ccc(C#N)cc1 | cell-free assay, competition with immobilised ligand | 1 µM | remaining binding | 100%
Cc1n[nH]c2ccc(-c3cncc(OC[C@@H](N)Cc4c[nH]c5ccccc45)c3)cc12 | enzyme activity, inhibitor | 1 µM | inhibition | 26%
C#Cc1n[nH]c2c(-c3cn(C(C)c4ccccn4)c(=O)[nH]c3=O)cc(F)cc12 (stereo not drawn) | enzyme activity, inhibitor | 1 µM | inhibition | -6%
Cn1cc(-c2cc(F)cc(N3CCn4c(cc5c4CCCC5)C3=O)c2CO)cc(Nc2ccc(N3CCN(C4COC4)CC3)cn2)c1=O | enzyme activity, inhibitor | 0.1 µM | inhibition | 1%
N#CC1(c2ccccn2)CCN(Cc2cc(C(=O)O)c(=O)n3ccccc23)CC1 | cell-free assay, competition with immobilised ligand | 1 µM | remaining binding | 100%
